Measurements published in ChEMBL document CHEMBL2016511, “Development of clickable active site-directed photoaffinity probes for γ-secretase” (Bioorg Med Chem Lett, 2012).
The source made the active and inactive calls. The rule behind the calls is not given here.

Legend:
[1] = Inhibition of gamma-secretase in CHO-APP cells assessed as amyloid beta-42 production using APP as substrate; type: cell-based; conditions: Cricetulus griseus
[2] = target: Presenilin-1 (Homo sapiens) (UniProt P49768); assay: Binding affinity to PS1 N-terminal fragment in human HeLa cell membrane at 20 nM after 1 hr by photo-affinity based Western blot analysis; type: cell membranes
Procedure, shortened: (§1)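 HeLa membranes (800 μg in 1.2 mL PBS) incubated 1 h at 37 °C with probe at 20 nM, with or without 1 μM competitor GSI. Photoirradiated at ~350 nm for 30 min at 4 °C, then pelleted. Click with biotin-azide (0.1 mM), TCEP 1.0 mM, CuSO4 1.0 mM, TBTA 0.1 mM, 1 h at room temperature. Solubilized in RIPA, streptavidin pull-down, SDS-PAGE, Western blot with PS1-NTF, PS1-CTF or SPP antibodies.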

[3] = target: Presenilin-1 (Homo sapiens) (UniProt P49768); assay: Binding affinity to PS1 N-terminal fragment in human HeLa cell membrane at 20 nM by photo-affinity in-gel fluorescence method; type: cell membranes
Procedure, shortened: (§2)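 HeLa membranes photolabeled with probe at 20 nM, with or without 1 μM competitor GSI L458, then ~350 nm irradiation. Click reaction with TAMRA-azide, then acetone precipitation to remove excess reagent. Resolubilized in loading buffer, separated by SDS-PAGE, and scanned for in-gel fluorescence of PS1-NTF and PS1-CTF bands. Coomassie staining confirmed equal loading.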

[4] = target: Presenilin-1 (Homo sapiens) (UniProt P49768); assay: Binding affinity to PS1 N-terminal fragment in human HeLa cell membrane at 20 nM by photo-affinity in-gel fluorescence method in presence of GSI L458; type: cell membranes; procedure, shortened: as §2
[5] = target: Presenilin-1 (Homo sapiens) (UniProt P49768); assay: Binding affinity to PS1 Carboxy-terminal fragment in human HeLa cell membrane at 20 nM after 1 hr by photo-affinity based Western blot analysis; type: cell membranes; procedure, shortened: as §1
HeLa = assay: Binding affinity to SPP in human HeLa cell membrane at 20 nM after 1 hr by photo-affinity based Western blot analysis; type: cell membranes; procedure, shortened: as §1
[6] = target: Presenilin-1 (Homo sapiens) (UniProt P49768); assay: Binding affinity to PS1 Carboxy-terminal fragment in human HeLa cell membrane at 20 nM by photo-affinity in-gel fluorescence method; type: cell membranes; procedure, shortened: as §2
[7] = target: Presenilin-1 (Homo sapiens) (UniProt P49768); assay: Binding affinity to PS1 Carboxy-terminal fragment in human HeLa cell membrane at 20 nM by photo-affinity in-gel fluorescence method in presence of GSI L458; type: cell membranes; procedure, shortened: as §2
[8] = target: Presenilin-1 (Homo sapiens) (UniProt P49768); assay: Binding affinity to PS1 N-terminal fragment in human HeLa cell membrane at 20 nM after 1 hr by photo-affinity-based Western blot analysis in presence of GSI L458; type: cell membranes; procedure, shortened: as §1

Row | SMILES | IC50 [1] | Activity [2] | Activity [3] | Activity [4] | Activity [5] | Activity (HeLa) | Activity [6] | Activity [7] | Activity [8]
1 | C#CCCCCNC(=O)[C@H](Cc1ccc(C(=O)c2ccccc2)cc1)NC(=O)[C@H](CC(C)C)NC(=O)[C@H](Cc1ccccc1)C[C@@H](O)[C@H](Cc1ccccc1)NC(=O)OC(C)(C)C | 4 nM | inactive | inactive | inactive | Active | Active | Active | inactive | –
2 | C#CCCCCNC(=O)[C@H](Cc1ccccc1)NC(=O)[C@H](CC(C)C)NC(=O)[C@H](Cc1ccccc1)C[C@@H](O)[C@H](Cc1ccccc1)NC(=O)c1ccc(C(=O)c2ccccc2)cc1 | 1000 nM | Active | Active | inactive | inactive | inactive | inactive | inactive | inactive
3 | CC(C)C[C@H](NC(=O)[C@H](Cc1ccccc1)C[C@@H](O)[C@H](Cc1ccccc1)NC(=O)OC(C)(C)C)C(=O)N[C@@H](Cc1ccc(C(=O)c2ccccc2)cc1)C(=O)NCCCCCNC(=O)CCCC[C@@H]1SC[C@@H]2NC(=O)N[C@@H]21 | 30 nM | – | – | – | – | – | – | – | –
4 | CC(C)C[C@H](NC(=O)[C@H](Cc1ccccc1)C[C@@H](O)[C@H](Cc1ccccc1)NC(=O)OC(C)(C)C)C(=O)N[C@@H](Cc1ccccc1)C(N)=O | 36 nM | – | – | – | – | – | – | – | –
5 | CC(C)C[C@H](NC(=O)[C@H](Cc1ccccc1)C[C@@H](O)[C@H](Cc1ccccc1)NC(=O)c1ccc(C(=O)c2ccccc2)cc1)C(=O)N[C@@H](Cc1ccccc1)C(=O)NCCCCCNC(=O)CCCC[C@@H]1SC[C@@H]2NC(=O)N[C@@H]21 | 817 nM | Active | – | – | – | – | – | – | inactive
